Laboratory results published in ChEMBL document CHEMBL1147021, “Novel indole inhibitors of IMPDH from fragments: synthesis and initial structure-activity relationships” (Bioorg Med Chem Lett, 2006).
In brackets after ≈: the same amount, converted by molar mass.

Tests used:
[1] = Distribution coefficient Log D of compound at pH 7.4; type: physicochemical; conditions: octanol/water
How it was run: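 Compound (1–2 mg) shaken for 1 h at 750 osc/min with octanol and pH 7.4 phosphate buffer (0.1 M KH2PO4/NaOH), each presaturated with the other for 18 h. Both layers filtered through 0.2 µm PTFE and analysed by HPLC. Log D taken as log of normalised peak area in octanol over that in buffer.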

[2] = Apparent permeability in Caco-2 cell from apical to basolateral; type: ADME, cell-based; conditions: human
How it was run: (§1)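 Caco-2 monolayers (10-21 day culture, passage 30-40), confluence confirmed by TEER; medium replaced by HBSS pH 7.4. Test compound 1 µM, cassetted with 2 reference compounds (10 µM), added apically or basolaterally (n = 4); 2 h at 37 °C, 5% CO2. Receiver side analysed by LC-MSMS; Papp normalised to the known Papps of the reference compounds.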

[3] = Apparent permeability in Caco-2 cell from basolateral to apical; type: ADME, cell-based; conditions: human; how it was run: as §1
[4] = molecular target: T1, Inosine-5'-monophosphate dehydrogenase 2 (Homo sapiens, UniProt P12268); experiment: Inhibition of IMPDH2
[5] = molecular target: T1, Inosine-5'-monophosphate dehydrogenase 2; experiment: Inhibition of IMPDH2 at 30 uM
PBMC = experiment: Antiproliferative activity against PBMC; type: functional, cell-based; conditions: Homo sapiens
[6] = Aqueous solubility at pH 5; type: physicochemical
How it was run: (§2)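 Solid compound (0.5 mg) shaken in 150 mM phosphate buffer at room temperature for 90 min, then filtered. Filtrate concentration measured by HPLC (UV 254 nm) against a three-point calibration curve made from DMSO stocks. Done in duplicate at pH 7.4 and pH 5.0.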

[7] = Aqueous solubility at pH 7.4; type: physicochemical; how it was run: as §2

Cn1cc(C#N)c2ccccc21
logD [1]: 2.3 | Papp A→B [2]: 36.7 ×10⁻⁶ cm/s | Papp B→A [3]: 37.4 ×10⁻⁶ cm/s

O=C(NOCc1ccccc1)Nc1cccc2c(-c3ccncc3)c[nH]c12
IC50 [4]: 1.36 µM

CONC(=O)Nc1ccc2c(-c3ccncc3)c[nH]c2c1
IC50 [4]: 1.11 µM

Cn1cc(C#N)c2ccc(NS(=O)(=O)c3ccccc3)cc21
IC50 [4]: 7.68 µM

CN(C(=O)Nc1ccc2c(C#N)c[nH]c2c1)c1ccccc1
IC50 [4]: 15.4 µM

N#Cc1c[nH]c2cc(Nc3nc4ccccc4o3)ccc12
Inhibition [5]: 48%

CN(C(=O)Nc1ccc2c(-c3ccncc3)c[nH]c2c1)c1ccccc1
logD [1]: 2.93 | IC50 [4]: 0.084 µM | IC50 (PBMC): 12 µM | solubility [6]: 42 µg/mL (≈ 123 µM) | Papp A→B [2]: 14.3 ×10⁻⁶ cm/s | Papp B→A [3]: 6.7 ×10⁻⁶ cm/s

Cn1cc(C#N)c2cccc(Nc3nc4ccccc4o3)c21
IC50 [4]: 58.4 µM

c1ccc(-c2ccc3c(-c4ccncc4)c[nH]c3c2)cc1
IC50 [4]: 0.456 µM | IC50 (PBMC): 10 µM

CN(C(=O)Nc1cccc2c(-c3ccncc3)c[nH]c12)c1ccccc1
IC50 [4]: 19.5 µM

CCn1cc(C#N)c2ccc(NS(=O)(=O)Cc3ccccc3)cc21
IC50 [5]: Not Active

Cc1[nH]c2cc(NC(=O)N(C)c3ccccc3)ccc2c1-c1ccncc1
IC50 [4]: 0.128 µM

CCOC(=O)c1ccc2c(-c3ccncc3)c[nH]c2c1
IC50 [4]: 0.586 µM

N#Cc1c[nH]c2c(OCc3ccccc3)cccc12
IC50 [5]: Not Active

CN(C(=O)Nc1ccc2c(C#N)cn(C)c2c1)c1ccccc1
IC50 [4]: 17 µM

Cn1cc(C#N)c2ccc(NC(=O)Nc3ccccc3)cc21
IC50 [4]: 0.722 µM | IC50 (PBMC): 14 µM

O=S(=O)(Nc1cccc2c(-c3ccncc3)c[nH]c12)c1ccccc1
IC50 [4]: 6.21 µM

N#Cc1c[nH]c2cc(OCc3ccccc3)ccc12
IC50 [4]: 71.8 µM

CNOC(=O)Nc1ccc2c(C#N)cn(C)c2c1
IC50 [4]: 4.04 µM

Cn1cc(C#N)c2ccc(NS(=O)(=O)Cc3ccccc3)cc21
IC50 [4]: 21 µM

CN(C(=O)Nc1cccc2c(C#N)cn(C)c12)c1ccccc1
IC50 [4]: 7.85 µM

Cc1[nH]c2cc(NS(=O)(=O)c3ccccc3)ccc2c1-c1ccncc1
IC50 [4]: 0.222 µM

c1ccc2c(-c3ccncc3)c[nH]c2c1
logD [1]: 2.81 | IC50 (PBMC): 28 µM | Papp A→B [2]: 26.2 ×10⁻⁶ cm/s | Papp B→A [3]: 23.9 ×10⁻⁶ cm/s

O=S(=O)(Nc1ccc2c(-c3ccncc3)c[nH]c2c1)c1ccccc1
logD [1]: 2.01 | IC50 [4]: 0.364 µM | IC50 (PBMC): 14 µM | solubility [6]: 8 µg/mL (≈ 22.9 µM) | Papp A→B [2]: 6.5 ×10⁻⁶ cm/s | Papp B→A [3]: 9.3 ×10⁻⁶ cm/s

O=C(NOCc1ccccc1)Nc1ccc2c(-c3ccncc3)c[nH]c2c1
logD [1]: 3.54 | solubility [7]: 3.2 µg/mL (≈ 8.93 µM) | IC50 [4]: 0.076 µM | IC50 (PBMC): 4.6 µM | solubility [6]: 17.5 µg/mL (≈ 48.8 µM) | Papp A→B [2]: 6.5 ×10⁻⁶ cm/s | Papp B→A [3]: 7.3 ×10⁻⁶ cm/s

N#Cc1c[nH]c2cc(N)ccc12
IC50 [5]: Not Active

O=C(Nc1ccccc1)Nc1ccc2c(-c3ccncc3)c[nH]c2c1
IC50 [5]: Not Active

Cn1cc(C#N)c2ccc(NC(=O)NOCc3ccccc3)cc21
logD [1]: 2.74 | solubility [7]: 4 µg/mL (≈ 12.5 µM) | IC50 [4]: 1.17 µM | IC50 (PBMC): 17 µM | solubility [6]: 4.5 µg/mL (≈ 14 µM) | Papp A→B [2]: 19.3 ×10⁻⁶ cm/s | Papp B→A [3]: 19.1 ×10⁻⁶ cm/s
